Compound activity: PubChem BioAssay, Johns Hopkins Ion Channel Center
hERG rescue = hERG (human) protection from proarrhythmic block | Q12809 | CHO-hERG, FluxOR thallium flux, dofetilide IC70 present | activation (rescue from dofetilide block), less the hit threshold, % at 10 µM | 310,000 tested, 0.51% active;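 active means activation above the mean of controls blocked by dofetilide plus 5 SD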;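 further: thallium influx through hERG after potassium depolarization seen as dye fluorescence rise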
KCNQ1 inh = human KCNQ1 channel inhibition; P51787; CHO-K1 KCNQ1, FluxOR thallium flux fluorescence; active compounds read high; B-score at 10 µM; 310,000 tested, 1.3% active; AID 2642;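 active means compounds whose thallium flux B-score, printed positive for inhibition, exceeds three library SD while starting fluorescence stays within three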;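 further: channel opened by potassium depolarization with thallium stimulus after 20 min compound exposure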
Target sequence (P51787 whole entry, looked up): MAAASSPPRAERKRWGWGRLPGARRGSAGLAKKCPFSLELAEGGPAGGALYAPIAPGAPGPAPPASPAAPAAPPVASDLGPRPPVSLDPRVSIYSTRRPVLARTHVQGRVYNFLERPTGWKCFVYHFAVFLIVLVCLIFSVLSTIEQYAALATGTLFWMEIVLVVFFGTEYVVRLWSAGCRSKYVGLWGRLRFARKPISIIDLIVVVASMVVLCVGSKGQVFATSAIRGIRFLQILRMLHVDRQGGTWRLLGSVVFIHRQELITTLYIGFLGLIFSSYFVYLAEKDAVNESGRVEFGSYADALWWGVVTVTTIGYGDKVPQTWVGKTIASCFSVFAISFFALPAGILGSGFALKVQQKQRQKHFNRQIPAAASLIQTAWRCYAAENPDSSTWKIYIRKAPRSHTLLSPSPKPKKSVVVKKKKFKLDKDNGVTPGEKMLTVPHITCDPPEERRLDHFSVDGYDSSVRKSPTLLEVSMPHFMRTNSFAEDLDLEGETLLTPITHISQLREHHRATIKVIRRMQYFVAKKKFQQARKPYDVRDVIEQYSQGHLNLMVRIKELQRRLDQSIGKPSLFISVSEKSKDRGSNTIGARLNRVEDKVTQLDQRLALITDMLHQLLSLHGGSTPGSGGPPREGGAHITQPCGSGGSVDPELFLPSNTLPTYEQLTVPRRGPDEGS
Kir21 inh = blocks the mouse Kir2.1 inward-rectifier potassium channel. P35561. HEK293-Kir2.1, FluxOR thallium flux fluorescence; active compounds read low. B-score at 10 µM. 310,000 tested, 0.85% active;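 active means fluorescence ratio B-score at or below minus 3 SD of library scores, with starting-brightness B-score within 2 SD, cut at about -4.2 in these data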;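 further: channel flux triggered by added potassium and thallium sulfate stimulus; B-score of peak minus minimum fluorescence over baseline after thallium stimulus; more negative B-score means stronger Kir2.1 block with less thallium influx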
KCNK3 inh = human KCNK3 channel inhibition, primary screen. B-score at 10 µM. AID 602410. 340,000 tested, 0.84% active. O14649. CHO-KCNK3 thallium flux, FluxOR fluorescence; active compounds read low;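 active means B-score under library mean minus 4 SD, starting fluorescence ratio at most library mean plus 5 SD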;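 further: more negative B-score means stronger inhibition of thallium flux through KCNK3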
KCNQ1 pot = potentiates or activates the human KCNQ1 potassium channel | P51787 | 310,000 tested, 0.35% active | AID 2648 | B-score at 10 µM | CHO-K1 KCNQ1, thallium flux FluxOR fluorescence; active compounds read high;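 active means fluorescence ratio B-score, a plate-corrected score, at least three library SD, with initial intensity B-score within 5 SD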
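assay system = KCNQ1-transfected CHO-K1 cells | medium = assay buffer with matched DMSO | probe or stimulus = depolarizing K+/Tl+ stimulus, K2SO4 and Tl2SO4 each 12.5 mM in 5x stock | dosing = single dose | incubation = dye 90 min, compound 20 min, room temperature | detection = kinetic FluxOR fluorescence, 10 s baseline plus 110 s post-stimulus | evaluation = ratio B score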
KCNK9 block = inhibitors of human KCNK9 two-pore domain potassium channel; Q9NPC2; HEK293 KCNK9, FluxOR thallium flux fluorescence; active compounds read low; B-score at 10 µM; 310,000 tested, 1.2% active; AID 488922;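 active means ratio B-score over 3 SD below the library mean, with starting fluorescence within 5 SD of its mean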;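 further: negative B-score means less thallium flux so channel inhibition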
Each line names hits and unclear results; the compound was inactive in the other large screens. Most compounds without a hit are left out; they make up all but 3.7% or so of the library.

C=C1c2ccccc2O[C@H](C(=O)OCC)[C@H]1OC	none (no result: hERG rescue, KCNQ1 inh, Kir21 inh, KCNQ1 pot, KCNK9 block)
O=C(Nc1ncc(Cc2ccccc2)s1)c1cccs1	none
CC[n+]1ccc(/C=C/c2c[nH]c3ccccc23)cc1	KCNQ1 inh 10
O=[N+]([O-])c1ccccc1C1Nc2cccc3cccc(c23)N1	KCNQ1 inh 6
Cc1ccc(NS(=O)(=O)c2ccc(Cl)nc2)c(C)c1	none (no result: hERG rescue, KCNQ1 inh, Kir21 inh, KCNQ1 pot, KCNK9 block)
C/C(=N\NC(=O)c1ccccc1OCCOc1ccccc1)c1ccccc1F	KCNK3 inh -10.5 (no result: hERG rescue, KCNQ1 inh, Kir21 inh, KCNQ1 pot, KCNK9 block)
Cc1cc(C)cc(C(=O)NC(CC(N)=O)c2ccc(N3CCCCCC3)c([N+](=O)[O-])c2)c1 (stereo unspecified)	KCNQ1 inh 7
CN(C(=O)Cn1nc(Cl)ccc1=O)C1CCCN(Cc2ccccc2F)C1 (stereo unspecified)	none
COc1ccc2[nH]c3c(c2c1)CCN1C(=O)C(CC(=O)NCCN2CCOCC2)C[C@H](C(=O)N2CCOCC2)[C@@]31C (stereo partly specified)	none (no result: hERG rescue, KCNQ1 inh, Kir21 inh, KCNQ1 pot, KCNK9 block)
O=C(COc1ccccc1F)N1CCCc2ccccc21	none
CCNC(=O)N1CCC(n2nccc2NC(=O)CCCc2ccccc2)CC1	none
CCOC(=O)c1[nH]c2ccccc2c1NC(=O)C1CCCCC1	hERG rescue 4.8
CC(C)(C)C1=CC=C(C(C)(C)C)C(=O)C1=O	KCNQ1 inh 10 (no result: KCNK3 inh)
O=C(N1CCN(c2ccccn2)CC1)N1c2ccccc2Sc2ccccc21	KCNK9 block -7.64
C/C(=N\Nc1ccc(C)c(Cl)c1)c1cccnc1	none
CCN(CC(=O)NCc1cccs1)C(=O)/C=C/c1cc(OC)c(OC)c(OC)c1	none (no result: hERG rescue, KCNQ1 inh, Kir21 inh, KCNQ1 pot, KCNK9 block)
CCOc1ccc(C(=O)Nc2cc(C)on2)cc1OCC	hERG rescue 4.9
COc1cc(/C=C/C(=O)OCC(=O)N(C)C2CCS(=O)(=O)C2)ccc1OC(F)F (stereo unspecified)	none
COc1cccc(C(N)=O)c1	none
O=C(Cc1ccccc1)N/N=C/c1ccc2cccc(O)c2n1	hERG rescue 9.4
c1ccc(CNc2ncnc3sc4c(c23)CCCC4)nc1	none
CCOc1ccc(S(=O)(=O)N2CCC(C(=O)NCc3ccco3)CC2)cc1C	none
COc1ccc(OC)c(/C=C2\SC(N3CCCC(C)C3)=NC2=O)c1 (stereo unspecified)	KCNQ1 inh 7
Cc1cc(C(=O)Cn2nnc(-c3ccc(Cl)cc3)n2)c(C)n1CC1CCCO1 (stereo unspecified)	none
COc1ccc(-n2cc(CNCCc3ncc(C)[nH]3)c(-c3ccccc3Cl)n2)cc1	Kir21 inh -4.8
COc1cccc2sc(Nc3nc(-c4ccccn4)cs3)nc12	hERG rescue 24, KCNQ1 pot 33, KCNK9 block -6.9
COc1ccc(NC(=O)C2CC(=O)N(Cc3ccco3)C2)cc1Cl (stereo unspecified)	none (no result: hERG rescue, KCNQ1 inh, Kir21 inh, KCNQ1 pot, KCNK9 block)
COc1ccc(/C=N/NC(=O)CCn2nc(C)cc2C)cc1	none
CCOC(=O)c1ccccc1NC(=O)CSc1nnc(COc2ccccc2)n1CC	Kir21 inh -6.21
S=C(NCCc1ccccc1)N/N=C/c1ccc(Cl)cc1	none
C/C(=N\NC(=O)COc1ccc(C)cc1C(C)C)c1ccc(-n2ccnc2)cc1	hERG rescue 5.6
CC1CC1c1ccc(/C=C(\C#N)C(=O)Nc2ccccc2Cl)o1 (stereo unspecified)	none
COc1ccc(-c2cn(-c3ccc(OC)cc3)c3[n+]2-c2ccccc2CC3)cc1	KCNQ1 inh 6
Cc1cc(Cl)ccc1OCC(=O)OCC(=O)NC1CCS(=O)(=O)C1 (stereo unspecified)	none (no result: hERG rescue, KCNQ1 inh, Kir21 inh, KCNQ1 pot, KCNK9 block)
Cc1c(/C=N/NC(=O)c2cccs2)c2ccccc2n1Cc1ccccc1Cl	KCNK3 inh -9.3, KCNK9 block -7.7
Cn1c(SSc2ccc(-c3cccnc3)n2C)ccc1-c1cccnc1	none (no result: hERG rescue, KCNQ1 inh, Kir21 inh, KCNQ1 pot, KCNK9 block)
O=C(CC1CCCCC1)NCCS(=O)(=O)N1CCN(c2ccccc2)CC1	none
COc1ccc(-c2nnc(Nc3nc4c(OC)cccc4s3)o2)cc1	hERG rescue 12, KCNQ1 pot 50
CCOC(=O)C(=CNc1ccc2c(c1)nnn2-c1ccc(Cl)cc1)C(=O)OCC	none
CN(C)CCCn1c(SCC(=O)N2c3ccccc3Sc3ccccc32)nc2ccccc2c1=O	Kir21 inh -5.21
O=C(NCC(c1ccco1)N1CCOCC1)c1ccc(F)c(F)c1 (stereo unspecified)	none
CCC(=O)c1ccc(OCC(O)CN(CCc2ccccc2)Cc2ccccc2)cc1 (stereo unspecified)	KCNQ1 inh 7
